Test [1] relates to MOLM-14. Put plainly: Induction of apoptosis in human MOLM14 cells assessed as early apoptotic cells at 3 uM after 48 hrs by Annexin-V FITC/propidium iodide staining based flow cytometry (reference value: 3.6 to 3.7%). The format is functional. In a few lines: (§1)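 MOLM-14 cells treated 48 h at the stated concentrations; doxorubicin as positive control. Stained with Annexin V-FITC and propidium iodide and analysed by flow cytometry (at least 10,000 events). Gated quadrants: Annexin V−/PI− viable, Annexin V+/PI− early apoptotic, Annexin V+/PI+ late apoptotic.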
In general terms: In flow cytometry, cells or beads pass a laser one at a time.

The target of test [2] is Phosphatidylinositol 4,5-bisphosphate 3-kinase catalytic subunit gamma isoform (Homo sapiens, UniProt P48736). The test can be described thus: Inhibition of human PI3Kgamma (S144 to A1102 residues) expressed in mammalian expression system by KINOMEScan assay.
Test [3] addresses T1, Protein deacetylase HDAC6 (Homo sapiens) (UniProt Q9UBN7).
T1 sequence (whole entry): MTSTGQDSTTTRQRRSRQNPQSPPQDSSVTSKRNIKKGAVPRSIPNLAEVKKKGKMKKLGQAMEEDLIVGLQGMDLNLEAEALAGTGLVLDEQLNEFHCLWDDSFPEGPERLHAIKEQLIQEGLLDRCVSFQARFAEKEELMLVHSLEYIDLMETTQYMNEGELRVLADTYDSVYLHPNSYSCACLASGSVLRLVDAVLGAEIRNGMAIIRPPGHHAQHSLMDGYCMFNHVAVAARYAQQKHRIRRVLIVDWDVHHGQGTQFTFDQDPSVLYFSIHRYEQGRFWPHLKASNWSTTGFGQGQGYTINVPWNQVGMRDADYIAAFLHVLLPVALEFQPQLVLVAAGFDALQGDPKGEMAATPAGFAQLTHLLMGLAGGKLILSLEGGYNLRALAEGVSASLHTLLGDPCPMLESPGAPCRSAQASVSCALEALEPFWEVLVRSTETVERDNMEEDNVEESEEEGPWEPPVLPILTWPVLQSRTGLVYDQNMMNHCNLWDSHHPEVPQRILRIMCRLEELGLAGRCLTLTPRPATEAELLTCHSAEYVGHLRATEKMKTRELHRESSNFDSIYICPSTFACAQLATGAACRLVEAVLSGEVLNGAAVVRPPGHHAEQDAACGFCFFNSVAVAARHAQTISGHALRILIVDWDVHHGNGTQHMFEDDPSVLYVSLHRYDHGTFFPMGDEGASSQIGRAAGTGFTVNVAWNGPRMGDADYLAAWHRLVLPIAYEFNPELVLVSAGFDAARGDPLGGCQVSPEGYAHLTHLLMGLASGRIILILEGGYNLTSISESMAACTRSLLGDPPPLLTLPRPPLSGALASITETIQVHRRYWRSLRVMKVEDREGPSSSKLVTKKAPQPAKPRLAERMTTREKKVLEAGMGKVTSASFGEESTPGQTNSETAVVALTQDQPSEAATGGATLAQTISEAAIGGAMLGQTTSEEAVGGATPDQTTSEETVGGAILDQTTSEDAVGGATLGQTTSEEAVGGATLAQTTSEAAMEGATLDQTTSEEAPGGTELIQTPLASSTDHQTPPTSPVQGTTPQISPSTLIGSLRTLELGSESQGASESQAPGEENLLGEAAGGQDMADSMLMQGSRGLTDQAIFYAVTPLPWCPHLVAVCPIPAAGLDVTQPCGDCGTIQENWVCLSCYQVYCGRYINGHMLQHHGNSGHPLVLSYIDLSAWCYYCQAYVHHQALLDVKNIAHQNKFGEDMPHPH
The test can be described thus: Inhibition of HDAC6 in human KMS-12-BM cells assessed as increase in acetylated tubulin level at 2 times antiproliferative IC50 up to 48 hrs by immunoblot method. The format is cell-based. In a few lines:
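KMS-12-BM or MOLM-14 cells (at least 3x10^6 per condition) treated at about 2x their proliferation IC50 in a time course of 0 to 48 h. Tubastatin (15 μM, 48 h) used as HDAC6 control. Lysates immunoblotted for acetyl-α-tubulin and acetyl-H3 (Lys9/Lys14); re-probed for α-tubulin and H3.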
(In general: A western blot detects proteins with antibodies after separation by electrophoresis.)

Test [4] has as its target Receptor-type tyrosine-protein kinase FLT3 (Homo sapiens) (UniProt P36888). Put plainly: Inhibition of FLT3 (unknown origin) at 0.1 uM preincubated for 20 mins followed by [33P]ATP addition measured after 120 mins by Hotspot assay relative to control. The method, boiled down: (§2)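 Radiometric HotSpot kinase assay. Buffer: 20 mM HEPES pH 7.5, 10 mM MgCl2, 1 mM EGTA, 0.02% Brij35, 0.02 mg/mL BSA, 0.1 mM Na3VO4, 2 mM DTT, 1% DMSO. Compound added about 20 min before ATP/[33P]ATP (10 μM final). Reactions run 120 min at 25 °C, spotted on P81 filters and washed in phosphoric acid. Activity expressed relative to DMSO after background subtraction. Single-concentration panel at 100 nM in duplicate.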

Test [5] deals with Tyrosine-protein kinase JAK2 (Homo sapiens, UniProt O60674). Put plainly: Inhibition of JAK2 in IL-6-stimulated human MOLM14 cells assessed as suppression of STAT3 phosphorylation at TY705 residue at 1.5 uM pretreated for 3 hrs followed by IL-6 stimulation by immunoblot method. The format is cell-based. The following applies: MOLM-14. The method, boiled down:
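Cells (at least 3x10^6 per condition; KMS-12-BM or MOLM-14) pretreated with compound for 3 h, then stimulated with IL-6 10 ng/mL for 15 min. Cells lysed, equal protein run on SDS-PAGE and transferred to PVDF. Immunoblotted for p-STAT3 (Tyr705), with membranes re-probed for total STAT3. Reference JAK2 inhibitor control at 2 µM (KMS-12-BM) or 0.1 µM (MOLM-14).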

Test [6] concerns the target Tyrosine-protein kinase JAK1 (Homo sapiens) (UniProt P23458). The test can be described thus: Inhibition of JAK1 (unknown origin) at 0.1 uM preincubated for 20 mins followed by [33P]ATP addition measured after 120 mins by Hotspot assay relative to control. The method, boiled down: as §2
Test [7] concerns Tyrosine-protein kinase JAK2 (Homo sapiens), O60674 [V617F]. The test can be described thus: Inhibition of JAK2 V617F mutant in HEL 92.1.7 cells assessed as decrease in STAT5 phosphorylation at antiproliferative IC50 after 1 hr by immunoblot method. The format is cell-based. In a few lines:
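HEL92.1.7 cells seeded at 5x10^5/mL and treated 1 h at 0, 0.1, 0.5 and 1 μM. Lysed in RIPA with phosphatase/protease inhibitors, run on 10% SDS-PAGE and blotted to PVDF. Probed for acetyl-tubulin, acetyl-H3 (Lys9/Lys14), p-JAK2 (Y1007/1008) and p-STAT5 (Tyr694); membranes re-probed for tubulin, H3, JAK2 and STAT5. Quantified by densitometry.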

Test [8] relates to MOLM-14. The test can be described thus: Induction of apoptosis in human MOLM14 cells assessed as necrotic cells at 3 uM after 48 hrs by Annexin-V FITC/propidium iodide staining based flow cytometry (reference value: 0.1%). The format is functional. The method, boiled down: as §1
A short description of test [9]: Antiproliferative activity against mouse TAMH cells after 24 hrs by CellTiter-Glo assay. The format is ADME, cell-based. (Cellular ATP, detected with luciferase, serves as a proxy for viable cell number.)
Test [10] has as its target Tyrosine-protein kinase JAK3 (Homo sapiens, UniProt P52333). Put plainly: Inhibition of human JAK3 JH1 catalytic domain (I781 to S1124 residues) expressed in mammalian expression system by KINOMEScan assay.

Structures are written as SMILES. Active and inactive are the calls of the source. The calls are words filed in the database; no cut-off is given here.

Sequence of Tyrosine-protein kinase JAK2 (O60674 whole entry): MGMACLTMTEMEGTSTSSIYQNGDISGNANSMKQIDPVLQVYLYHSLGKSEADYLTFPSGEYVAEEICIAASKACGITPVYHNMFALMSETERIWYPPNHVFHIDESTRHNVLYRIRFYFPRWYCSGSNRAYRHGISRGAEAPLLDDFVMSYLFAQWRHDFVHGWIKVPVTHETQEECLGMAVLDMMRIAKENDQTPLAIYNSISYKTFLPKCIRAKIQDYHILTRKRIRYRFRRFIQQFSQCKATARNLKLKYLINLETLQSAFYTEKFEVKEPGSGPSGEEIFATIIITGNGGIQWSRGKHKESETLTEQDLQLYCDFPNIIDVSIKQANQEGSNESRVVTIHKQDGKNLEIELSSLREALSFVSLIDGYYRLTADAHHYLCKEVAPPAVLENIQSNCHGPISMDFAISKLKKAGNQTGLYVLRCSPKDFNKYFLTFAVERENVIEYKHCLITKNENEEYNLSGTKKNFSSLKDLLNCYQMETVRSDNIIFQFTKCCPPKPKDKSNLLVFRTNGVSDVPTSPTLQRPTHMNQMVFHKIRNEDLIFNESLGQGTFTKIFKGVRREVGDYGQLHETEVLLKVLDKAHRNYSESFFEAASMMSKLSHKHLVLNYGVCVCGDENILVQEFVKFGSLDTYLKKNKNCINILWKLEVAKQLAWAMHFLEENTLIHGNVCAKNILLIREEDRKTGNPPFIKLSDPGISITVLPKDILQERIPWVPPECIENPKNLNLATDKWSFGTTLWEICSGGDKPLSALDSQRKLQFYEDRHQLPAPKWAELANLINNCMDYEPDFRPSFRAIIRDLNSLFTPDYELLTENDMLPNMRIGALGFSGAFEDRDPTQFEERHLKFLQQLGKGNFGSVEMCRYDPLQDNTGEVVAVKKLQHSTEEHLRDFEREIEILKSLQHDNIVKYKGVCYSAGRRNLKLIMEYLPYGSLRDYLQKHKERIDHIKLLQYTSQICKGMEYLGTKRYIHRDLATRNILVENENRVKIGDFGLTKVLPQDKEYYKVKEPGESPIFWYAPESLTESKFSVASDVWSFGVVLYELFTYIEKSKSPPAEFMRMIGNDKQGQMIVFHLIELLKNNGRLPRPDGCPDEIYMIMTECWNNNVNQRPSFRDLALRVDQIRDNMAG
Sequence of Phosphatidylinositol 4,5-bisphosphate 3-kinase catalytic subunit gamma isoform (P48736 whole entry, the tested form may be a part, canonical isoform): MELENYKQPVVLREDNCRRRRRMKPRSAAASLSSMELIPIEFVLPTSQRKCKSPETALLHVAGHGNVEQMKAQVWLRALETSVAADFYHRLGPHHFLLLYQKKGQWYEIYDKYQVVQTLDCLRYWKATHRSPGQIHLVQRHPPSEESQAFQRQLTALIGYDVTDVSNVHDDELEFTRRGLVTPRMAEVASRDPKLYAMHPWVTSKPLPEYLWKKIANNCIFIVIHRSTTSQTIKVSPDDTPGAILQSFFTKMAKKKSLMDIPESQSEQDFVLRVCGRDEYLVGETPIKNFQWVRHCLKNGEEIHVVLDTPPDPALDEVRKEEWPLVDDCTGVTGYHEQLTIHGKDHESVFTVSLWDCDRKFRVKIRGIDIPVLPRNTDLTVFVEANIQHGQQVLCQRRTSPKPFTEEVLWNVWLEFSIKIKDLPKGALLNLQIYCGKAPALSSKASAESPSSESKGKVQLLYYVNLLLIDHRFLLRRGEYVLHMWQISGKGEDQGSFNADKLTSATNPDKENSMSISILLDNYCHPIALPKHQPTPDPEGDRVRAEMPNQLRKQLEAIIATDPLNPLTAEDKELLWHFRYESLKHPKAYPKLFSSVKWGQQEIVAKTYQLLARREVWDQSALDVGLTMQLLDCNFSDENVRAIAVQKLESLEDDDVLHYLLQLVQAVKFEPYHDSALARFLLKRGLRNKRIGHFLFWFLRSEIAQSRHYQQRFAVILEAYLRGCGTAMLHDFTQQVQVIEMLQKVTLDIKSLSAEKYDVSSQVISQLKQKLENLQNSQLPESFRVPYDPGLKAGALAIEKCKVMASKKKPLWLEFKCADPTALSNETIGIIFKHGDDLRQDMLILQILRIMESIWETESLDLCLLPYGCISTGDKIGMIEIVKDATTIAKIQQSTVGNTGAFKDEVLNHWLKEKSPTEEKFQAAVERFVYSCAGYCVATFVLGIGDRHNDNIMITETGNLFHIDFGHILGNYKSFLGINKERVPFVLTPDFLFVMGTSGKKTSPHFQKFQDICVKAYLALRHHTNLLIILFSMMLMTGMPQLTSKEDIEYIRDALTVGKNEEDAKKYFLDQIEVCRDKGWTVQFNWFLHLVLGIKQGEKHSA
Sequence of Tyrosine-protein kinase JAK3 (P52333 whole entry, the tested form may be a part): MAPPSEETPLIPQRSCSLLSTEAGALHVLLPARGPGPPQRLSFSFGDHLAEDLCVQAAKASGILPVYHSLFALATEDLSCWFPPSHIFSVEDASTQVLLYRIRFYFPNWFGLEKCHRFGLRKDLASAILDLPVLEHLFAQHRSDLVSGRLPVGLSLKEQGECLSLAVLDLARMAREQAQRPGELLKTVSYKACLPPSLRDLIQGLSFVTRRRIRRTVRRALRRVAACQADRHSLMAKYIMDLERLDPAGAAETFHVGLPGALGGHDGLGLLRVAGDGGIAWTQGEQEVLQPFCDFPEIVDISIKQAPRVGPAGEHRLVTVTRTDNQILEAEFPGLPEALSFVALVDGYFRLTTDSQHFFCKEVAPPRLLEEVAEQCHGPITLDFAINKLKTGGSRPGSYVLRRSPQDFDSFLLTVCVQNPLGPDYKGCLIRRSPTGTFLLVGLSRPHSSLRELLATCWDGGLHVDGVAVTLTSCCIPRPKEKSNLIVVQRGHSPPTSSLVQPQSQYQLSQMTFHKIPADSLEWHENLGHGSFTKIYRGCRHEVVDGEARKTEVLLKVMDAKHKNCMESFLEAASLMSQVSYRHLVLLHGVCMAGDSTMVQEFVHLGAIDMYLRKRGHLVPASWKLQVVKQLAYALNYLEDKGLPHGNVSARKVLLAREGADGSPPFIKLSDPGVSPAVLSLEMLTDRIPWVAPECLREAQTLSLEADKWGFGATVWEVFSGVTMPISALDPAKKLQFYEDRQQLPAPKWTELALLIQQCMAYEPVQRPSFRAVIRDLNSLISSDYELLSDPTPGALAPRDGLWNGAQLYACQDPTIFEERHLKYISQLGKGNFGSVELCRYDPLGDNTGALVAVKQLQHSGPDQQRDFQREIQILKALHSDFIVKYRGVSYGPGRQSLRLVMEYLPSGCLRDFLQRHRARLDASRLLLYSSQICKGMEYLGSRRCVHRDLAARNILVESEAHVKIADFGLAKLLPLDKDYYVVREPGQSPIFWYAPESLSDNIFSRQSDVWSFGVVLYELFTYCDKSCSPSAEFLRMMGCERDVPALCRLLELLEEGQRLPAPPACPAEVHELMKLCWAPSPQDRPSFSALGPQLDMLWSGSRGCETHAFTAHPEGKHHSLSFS
Sequence of Tyrosine-protein kinase JAK1 (Homo sapiens) (P23458 whole entry): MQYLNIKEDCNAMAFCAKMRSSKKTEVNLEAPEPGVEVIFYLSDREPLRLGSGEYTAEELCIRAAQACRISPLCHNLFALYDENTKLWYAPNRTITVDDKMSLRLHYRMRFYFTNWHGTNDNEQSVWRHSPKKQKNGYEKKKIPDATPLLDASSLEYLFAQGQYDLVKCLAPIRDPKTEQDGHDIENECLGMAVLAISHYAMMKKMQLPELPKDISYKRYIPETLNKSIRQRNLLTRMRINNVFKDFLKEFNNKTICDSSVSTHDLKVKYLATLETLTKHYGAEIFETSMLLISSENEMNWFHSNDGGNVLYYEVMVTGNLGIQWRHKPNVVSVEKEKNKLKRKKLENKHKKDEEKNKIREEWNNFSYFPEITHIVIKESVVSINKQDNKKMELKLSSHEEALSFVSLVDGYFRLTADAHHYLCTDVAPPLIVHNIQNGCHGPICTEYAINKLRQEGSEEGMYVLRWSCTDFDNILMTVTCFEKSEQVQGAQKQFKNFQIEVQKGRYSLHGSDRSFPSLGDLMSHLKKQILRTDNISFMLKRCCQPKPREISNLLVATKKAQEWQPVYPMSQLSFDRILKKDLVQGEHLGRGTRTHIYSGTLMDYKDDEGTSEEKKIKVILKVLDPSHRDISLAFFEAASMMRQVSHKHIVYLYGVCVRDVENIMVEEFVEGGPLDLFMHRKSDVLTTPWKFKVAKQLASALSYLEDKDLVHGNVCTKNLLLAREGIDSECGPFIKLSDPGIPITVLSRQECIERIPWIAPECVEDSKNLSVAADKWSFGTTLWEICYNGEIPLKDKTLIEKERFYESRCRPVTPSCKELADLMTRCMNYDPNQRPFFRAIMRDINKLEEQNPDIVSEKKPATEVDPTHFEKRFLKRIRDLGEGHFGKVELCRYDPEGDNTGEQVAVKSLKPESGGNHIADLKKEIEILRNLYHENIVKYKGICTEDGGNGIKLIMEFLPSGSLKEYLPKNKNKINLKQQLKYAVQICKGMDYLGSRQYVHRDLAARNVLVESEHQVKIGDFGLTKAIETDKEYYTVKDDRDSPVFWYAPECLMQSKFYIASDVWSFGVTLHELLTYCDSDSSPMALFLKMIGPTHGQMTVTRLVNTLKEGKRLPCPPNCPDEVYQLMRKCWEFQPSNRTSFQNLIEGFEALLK
Sequence of Tyrosine-protein kinase JAK2 (Homo sapiens), O60674 [V617F] (O60674 whole entry V617F): as the sequence (O60674 whole entry) above, with V617F counted along it

As usually defined, the IC50 is the concentration that inhibits the measured activity by half. As a reminder, the inhibition is the change of the read-out against control, counted positive when it falls. In the case of `O=C(CCCCCCOc1ccc2cc1COC/C=C/COCc1cccc(c1)-c1ccnc(n1)N2)NO`, the Activity in test [1] was 24.4%; in test [8], 1.3%. Moreover, the IC50 is 10 to 1000 nM in test [2], 9.57 µM in [9] and 10 to 1000 nM in test [10]. For the same compound, the inhibition entry in test [3], in [5] and in test [7] was “Active” each time. In addition, the inhibition in test [4] worked out at 67%; in test [6], 8.7%.

For the origin of these results see ChEMBL document CHEMBL3877241 (J Med Chem, 2016).
